The values that follow come from ChEMBL document CHEMBL1149180, “Synthesis and biological evaluation of 2-phenylpyran-4-ones: a new class of orally active cyclooxygenase-2 inhibitors” (J Med Chem, 2004).

As a reminder, the ED50 is the dose that gives a 50% effect, or the effect in half of the subjects. The term half-life denotes how long it takes for the measured level to halve. Lower therefore signals fast loss. One may read the IC50 as the concentration at which inhibition is half-maximal. A higher IC50 goes with weaker potency in that assay. In general, AUC refers to concentration integrated over time. As usually defined, the Cmax is the peak of the concentration-time curve.

For series [1], the species on record is Rattus norvegicus. Put plainly: Effective dose in the yeast-induced pyresis model in rat. The format is functional. The essentials:
(§1)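 Yeast-induced pyresis in male Wistar rats fasted 18 h with free access to water, with test compounds given orally. […] Groups were compared by ANOVA, with p < 0.05 significant.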

Series [2] concerns Rattus norvegicus. In words: In vivo inhibition of hyperalgesia in rat at 3 mg/kg. It counts as functional. The essentials: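 Atkinson inflammatory hyperalgesia model in male Wistar rats fasted 18 h with free access to water. Percent inhibition was measured at 3 mg/kg, with six to seven animals, reported ± SEM. Groups were compared by ANOVA, with p < 0.05 significant.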
A short description of series [3]: Half life after 10 mg/kg oral administration in rat. It counts as ADME, organism-based. The arrangement: dose 10 mg/kg, route oral. The following applies: in vivo. A digest of the protocol:
(§2)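 Fasted male Wistar rats dosed orally at 10 mg/kg, with blood sampled at several time points. Plasma (100 µL, 200 µL for one compound) was mixed with 20 mM sodium acetate pH 4 and analysed by online solid-phase extraction, isocratic reversed-phase HPLC and UV detection at 270-280 nm. Parameters came from noncompartmental analysis, with three animals per group.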

The target of series [4] is T1, Prostaglandin G/H synthase 2 (Homo sapiens, UniProt P35354).
T1 sequence (P35354 whole entry): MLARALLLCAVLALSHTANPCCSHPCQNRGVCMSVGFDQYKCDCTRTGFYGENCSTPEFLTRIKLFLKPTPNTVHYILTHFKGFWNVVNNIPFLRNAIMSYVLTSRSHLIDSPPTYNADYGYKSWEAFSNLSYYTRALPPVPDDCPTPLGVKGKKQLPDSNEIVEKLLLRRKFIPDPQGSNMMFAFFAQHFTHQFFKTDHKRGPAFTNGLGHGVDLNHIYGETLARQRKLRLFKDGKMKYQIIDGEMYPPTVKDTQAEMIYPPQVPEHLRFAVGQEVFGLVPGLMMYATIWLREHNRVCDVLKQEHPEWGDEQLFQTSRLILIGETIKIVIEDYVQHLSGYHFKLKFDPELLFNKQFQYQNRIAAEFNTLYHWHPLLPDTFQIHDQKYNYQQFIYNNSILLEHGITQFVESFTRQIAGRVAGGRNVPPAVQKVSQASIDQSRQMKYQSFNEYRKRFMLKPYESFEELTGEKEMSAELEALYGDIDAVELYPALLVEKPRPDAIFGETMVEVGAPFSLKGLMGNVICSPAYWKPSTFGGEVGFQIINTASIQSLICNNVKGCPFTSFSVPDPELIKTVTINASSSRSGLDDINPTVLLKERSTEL
Put plainly: Inhibition concentration against cyclooxygenase-2 (COX-2) in human whole blood. The format is tissue-based.

Series [5] can be described thus: Area under curve after 10 mg/kg oral administration in rat at 0-24 hr. It counts as ADME, organism-based. The arrangement: time < 24 hr, dose 10 mg/kg, route oral. To be noted: in vivo. The essentials: as §2
The next series is filed under the species Homo sapiens. In words: Compound was tested for human plasma protein binding. The format is cell-free. A digest of the protocol: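 Pooled human plasma, 1 mL aliquots, incubated with 2.5 µg/mL compound at 37 °C for 2 h. Ultrafiltration by centrifugation at 2000g for 15 min. Ultrafiltrate diluted 1:1 in acetonitrile/water (50:50) and assayed by isocratic HPLC with MS detection (SIR mode). Protein-free levels quantified against 25 and 250 ng/mL standards in PBS.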

The nature of series [6]: Cmax after 10 mg/kg oral administration in rat. It counts as ADME, organism-based. The arrangement: dose 10 mg/kg, route oral. To be noted: in vivo. A digest of the protocol:
as §2

In series [7] the test system is Rattus norvegicus. Put plainly: Compound was tested in vivo for adjuvant arthritis in rat. The format is functional.
Series [8] deals with Prostaglandin G/H synthase 1 (Homo sapiens, UniProt P23219). In words: Inhibition concentration against cyclooxygenase-1 (COX-1) in human whole blood. It counts as tissue-based.
Prostaglandin G/H synthase 1, sequence (P23219 whole entry): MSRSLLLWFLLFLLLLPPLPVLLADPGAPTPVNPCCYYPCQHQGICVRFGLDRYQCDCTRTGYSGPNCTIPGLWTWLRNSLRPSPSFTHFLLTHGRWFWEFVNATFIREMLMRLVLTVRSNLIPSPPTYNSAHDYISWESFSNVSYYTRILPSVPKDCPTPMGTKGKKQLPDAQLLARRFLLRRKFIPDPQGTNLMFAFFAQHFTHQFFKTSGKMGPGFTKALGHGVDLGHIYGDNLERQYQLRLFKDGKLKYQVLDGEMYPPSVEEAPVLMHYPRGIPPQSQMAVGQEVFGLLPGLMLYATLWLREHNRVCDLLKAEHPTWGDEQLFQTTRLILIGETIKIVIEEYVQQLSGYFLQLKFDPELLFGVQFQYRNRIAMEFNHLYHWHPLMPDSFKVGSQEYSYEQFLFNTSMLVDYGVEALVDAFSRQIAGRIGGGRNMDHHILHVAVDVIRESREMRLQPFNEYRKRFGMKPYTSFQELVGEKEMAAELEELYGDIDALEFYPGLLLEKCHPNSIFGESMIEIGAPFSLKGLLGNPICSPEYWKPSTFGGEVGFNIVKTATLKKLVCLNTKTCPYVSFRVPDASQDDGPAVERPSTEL
Series [9] is filed under the species Rattus norvegicus. Put plainly: Effective dose in the adjuvant induced arthritis model in rat. It counts as functional. A digest of the protocol:
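Adjuvant-induced arthritis in male Wistar rats fasted 18 h with free access to water. ED50 (mg/kg) was derived from four doses with six to eight animals per group. Groups were compared by ANOVA, with p < 0.05 taken as significant.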

Series [10] concerns Rattus norvegicus. Put plainly: Inhibition at 10 mg/kg in the yeast-induced pyresis model in rat.
For series [11], the system named is Rattus norvegicus. In words: Percent inhibition of compound against yeast-induced pyresis model in rat at 10 mg/kg. The following applies: read-out: Inhibition. The format is functional. The essentials: as §1

Regarding `Cc1cc(=O)c(Oc2ccc(Cl)cc2F)c(-c2ccc(S(C)(=O)=O)cc2)o1`, the ED50 in the series listed under Rattus norvegicus [1] amounted to 0.8 mg/kg; in the series with Rattus norvegicus [7], 0.05 mg/kg. The inhibition in vivo at 3 mg/kg with Rattus norvegicus [2] is 54%. Moreover, the half-life in series [3] is 198 min. For the same compound, the values for the IC50 in series [4] and in series [8] were 200 nM and 18.8 µM, respectively. In addition, the AUC at 24 h in series [5] is 23400 ng·h/mL. In the series listed under Homo sapiens, this compound gave a Binding of 97.5. For the same compound, the concentration in series [6] peaked (Cmax) at 2000 ng/mL.
For `CS(=O)(=O)c1ccc(C2=C(c3ccccc3)C(=O)OC2)cc1` [ROFECOXIB], the ED50 in the series listed under Rattus norvegicus [9] stood at 0.3 mg/kg; in the series listed under Rattus norvegicus [1], 0.9 mg/kg. Also, the inhibition in vivo at 3 mg/kg in the series on Rattus norvegicus [2] was 60%.
As for `Cc1cc(=O)c(Oc2ccc(Cl)cc2)c(-c2ccc(S(C)(=O)=O)cc2)o1`, the ED50 turned out to be 2.2 mg/kg in the series filed under Rattus norvegicus [1] and 0.3 mg/kg in the series on Rattus norvegicus [7]. Besides, in the series on Rattus norvegicus [2], the inhibition in vivo at 3 mg/kg amounted to 51%. Besides, the half-life in series [3] was 156 min. The results for the IC50 in series [4] and in series [8] were 320 nM and 207 µM, respectively. Besides, the AUC at 24 h in series [5] came to 69000 ng·h/mL. The Binding in the series filed under Homo sapiens worked out at 98.2. For the same compound, the Cmax in [6] worked out at 5400 ng/mL.
For the compound `Cc1cc(=O)c(Oc2ccc(Br)cc2F)c(-c2ccc(S(C)(=O)=O)cc2)o1`, the values for the ED50 in the series filed under Rattus norvegicus [1] and with Rattus norvegicus [7] were 3.2 mg/kg and 0.008 mg/kg, respectively. In the series on Rattus norvegicus [2], this compound registered an inhibition in vivo at 3 mg/kg of 61%. For the same compound, the half-life in [3] was 216 min. Besides, the AUC at 24 h in series [5] stood at 10900 ng·h/mL. Further, in the series listed under Homo sapiens, the Binding is 93.9. The same compound gave a Cmax in series [6] of 900 ng/mL. The compound further came in with an IC50 in [8] of 22.8 µM.
For the compound `Cc1cc(=O)c(Oc2ccc(F)cc2F)c(-c2ccc(S(C)(=O)=O)cc2)o1`, the ED50 in the series filed under Rattus norvegicus [1] stood at 0.7 mg/kg; in the series with Rattus norvegicus [7], 0.015 mg/kg. This compound showed an inhibition in vivo at 3 mg/kg in the series with Rattus norvegicus [2] of 69%. Besides, the half-life in series [3] is 270 min. For the same compound, the results for the IC50 in series [4] and in series [8] were 80 nM and 22.3 µM, respectively. The AUC at 24 h in series [5] was 90200 ng·h/mL. Further, in the series listed under Homo sapiens, the Binding was 98.4. In series [6], this compound returned a Cmax of 6800 ng/mL.
Regarding `Cc1cc(=O)c(-c2ccccc2)c(-c2ccc(S(C)(=O)=O)cc2)o1`, the IC50 was 1840 nM in series [4] and more than 100 µM in series [8]. Further, the Inhibition % in the series on Rattus norvegicus [10] was 0%. In addition, the inhibition in vivo at 10 mg/kg in the series on Rattus norvegicus [11] is 0%.
In the case of `Cc1ccc(-c2ncc(Cl)cc2-c2ccc(S(C)(=O)=O)cc2)cn1` [ETORICOXIB], the ED50 in the series listed under Rattus norvegicus [9] stood at 0.44 mg/kg; in the series listed under Rattus norvegicus [1], 1 mg/kg. Also, the inhibition in vivo at 3 mg/kg with Rattus norvegicus [2] came out at 35%. In addition, the IC50 in [8] turned out to be 98.8 µM.
